Data: publication PMC6110378 (The Pediatric Infectious Disease Journal, 2018)
Values after ≈ are worked out from the molar mass of the structure shown. Starred links: 1 amine or outer side, 2 acyl side, 3 side chain; linkers in the order of their positions; H or OH if unused. Positions of bridges follow the written chain, without caps; N, C: chain ends. Non-standard residues stand in square brackets, D forms with d. Residues, ends and D or L forms follow the SMILES beside them. *: point of attachment. hTyr(3S-OH,4S-OH,3'-OSO3H) = N[C@H](C(=O)O)[C@H](O)[C@@H](O)c1ccc(O)c(OS(=O)(=O)O)c1; Orn(4R-OH,5R-OH) = O=C([C@H](C[C@@H](O)[C@@H](O)N[*:3])N[*:1])[*:2]; Pro(3S-OH,4S-Me) = C[C@H]1CN[C@H](C(=O)O)[C@H]1O; X1 = CCCCCOc1ccc(-c2cc(-c3ccc(C(=O)*)cc3)no2)cc1; Gln(3R-OH) = NC(=O)C[C@@H](O)[C@H](N)C(=O)O; Hyp = O=C(O)[C@@H]1C[C@@H](O)CN1

How the values were obtained:
Population PK model = assay type: in vivo, human infants; conditions: 2-compartment population PK model, 64 infants
Procedure, shortened: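 The dataset was 287 HPLC-measured plasma concentrations from 64 infants aged 3–119 days in 4 pediatric trials, at doses of 0.75–10 mg/kg. A 2-compartment model was fitted in Pmetrics, with infusion into the central compartment and observations weighted by inverse assay variance. Clearance was allometrically scaled. Clearance and volume were normalized to the 1.8 kg mean weight. Kcp and Kpc are central↔peripheral transfer rates. Fit was assessed from observed versus predicted values, r2, bias and imprecision.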

Candida = experiment: MIC values of isolates from infants with invasive candidiasis; assay type: cell-based
[1] = tested on: hematogenous Candida meningoencephalitis; conditions: rabbit model of hematogenous Candida meningoencephalitis; cited from earlier work

In the case of CCCCCOc1ccc(-c2cc(-c3ccc(C(=O)N[C@H]4C[C@@H](O)[C@@H](O)NC(=O)[C@@H]5[C@@H](O)[C@@H](C)CN5C(=O)[C@H]([C@H](O)CC(N)=O)NC(=O)[C@H]([C@H](O)[C@@H](O)c5ccc(O)c(OS(=O)(=O)O)c5)NC(=O)[C@@H]5C[C@@H](O)CN5C(=O)[C@H]([C@@H](C)O)NC4=O)cc3)no2)cc1 [micafungin] (X1-[Orn(4R-OH,5R-OH)]T[Hyp][hTyr(3S-OH,4S-OH,3'-OSO3H)][Gln(3R-OH)][Pro(3S-OH,4S-Me)]; lactam 1-C), the “Vstd (volume in the central compartment), median” value (Population PK model; normalized to 1.8 kg, median) is reported as 0.43 L/1.8 kg, the “Kcp (rate of drug moving from the central to the peripheral compartment), mean” value (Population PK model; mean (range)) is reported as 1.74 (0.035–5.966) h^–1 and the “Kpc (rate of drug moving from the peripheral to the central compartment), mean” value (Population PK model; mean (range)) is reported as 1.92 (0.090–5.970) h^–1. For the same compound, the “Kcp, median” value (Population PK model; median) was 0.99 h^–1, the “Kpc, median” value (Population PK model; median) was 2.00 h^–1 and the MIC90 (Candida; isolates of infants in the 2 mg/kg study (n = 17)) was 1 µg/mL (≈ 0.787 µM). The MIC90 (Candida; isolates of infants in the 10 mg/kg study (n = 12)) was 2 µg/mL (≈ 1.57 µM), the “AUC:MIC ratio PD target for near-maximal effect” value [1] was 1332 and the “CNS PD target AUC for near-maximal effect” value [1] was “approximately 166.5 mg·h/L”.
